Reference: ChEMBL document CHEMBL4196055, “Synthesis and biological evaluation of α-santonin derivatives as anti-hepatoma agents” (Eur J Med Chem, 2018)

How the values were obtained:
[1] = tested on: HepG2; test: Antiproliferative activity against human HepG2 cells at 10 uM after 24 hrs by CCK-8 assay relative to control; type: functional
Procedure, shortened: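 HepG-2 grown in DMEM with 10% FBS and penicillin/streptomycin (37 °C, 5% CO2). Seeded 2 × 10^5 cells/well for 24 h, then given a single 10 μM dose or 1% DMSO vehicle for 24 h. CCK-8 reagent for 1 h, A450 read, and percent inhibition calculated against untreated control cells.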

[2] = Antiproliferative activity against human QSG7701 cells after 24 hrs by CCK-8 assay; type: cell-based; details: QSG7701, 24 h
Procedure, shortened: (§1)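 Cells in 10% FBS medium with penicillin/streptomycin at 37 °C, 5% CO2; HepG-2 in DMEM, QGY-7703, SMMC-7721 and QSG-7701 in RPMI 1640. Seeded 2 × 10^5 cells/well, grown 24 h, then exposed to five concentrations of compound or 1% DMSO vehicle for 24 h. CCK-8 added for 1 h, absorbance read at 450 nm; IC50 derived from the 5-dose data.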

[3] = tested on: HepG2; test: Antiproliferative activity against human HepG2 cells after 24 hrs by CCK-8 assay; type: functional, cell-based; details: HepG2, 24 h; procedure, shortened: as §1
[4] = tested on: QGY-7703; test: Antiproliferative activity against human QGY7703 cells after 24 hrs by CCK-8 assay; type: functional, cell-based; details: QGY-7703, 24 h; procedure, shortened: as §1
[5] = tested on: SMMC-7721; test: Antiproliferative activity against human SMMC7721 cells after 24 hrs by CCK-8 assay; type: functional, cell-based; details: SMMC-7721, 24 h; procedure, shortened: as §1
[6] = tested on: QGY-7703; test: Induction of apoptosis in human QGY7703 cells assessed as late apoptotic cells at 10 uM after 24 hrs by Annexin-V FITC/propidium iodide staining based flow cytometric analysis (reference value: 4.1 to 4.3%); type: functional
Procedure, shortened: (§2)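 Assay in QGY-7703 cells kept in RPMI 1640 with 10% FBS. Seeded at 5 × 10^5 cells/well for 24 h, then treated for 24 h with 5, 10 or 15 μM compound, DMSO as control. Annexin V-FITC/PI staining for 15 min at room temperature in the dark, then immediate flow cytometry to count the apoptotic fractions.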

[7] = tested on: QGY-7703; test: Induction of apoptosis in human QGY7703 cells assessed as viable cells at 5 uM after 24 hrs by Annexin-V FITC/propidium iodide staining based flow cytometric analysis (reference value: 94.2 to 94.3%); type: functional; details: QGY-7703, 24 h, read-out: Activity; procedure, shortened: as §2
[8] = tested on: QGY-7703; test: Induction of apoptosis in human QGY7703 cells assessed as viable cells at 10 uM after 24 hrs by Annexin-V FITC/propidium iodide staining based flow cytometric analysis (reference value: 94.2 to 94.3%); type: functional; details: QGY-7703, 24 h, read-out: Activity; procedure, shortened: as §2
[9] = tested on: QGY-7703; test: Induction of apoptosis in human QGY7703 cells assessed as late apoptotic cells at 15 uM after 24 hrs by Annexin-V FITC/propidium iodide staining based flow cytometric analysis (reference value: 4.1 to 4.3%); type: functional; procedure, shortened: as §2
[10] = tested on: QGY-7703; test: Induction of apoptosis in human QGY7703 cells assessed as early apoptotic cells at 10 uM after 24 hrs by Annexin-V FITC/propidium iodide staining based flow cytometric analysis (reference value: 0.8 to 1%); type: functional; procedure, shortened: as §2
[11] = tested on: QGY-7703; test: Induction of apoptosis in human QGY7703 cells assessed as necrotic cells at 5 uM after 24 hrs by Annexin-V FITC/propidium iodide staining based flow cytometric analysis (reference value: 0.6 to 0.7%); type: functional; procedure, shortened: as §2
[12] = tested on: QGY-7703; test: Induction of apoptosis in human QGY7703 cells assessed as necrotic cells at 15 uM after 24 hrs by Annexin-V FITC/propidium iodide staining based flow cytometric analysis (reference value: 0.6 to 0.7%); type: functional; procedure, shortened: as §2
[13] = tested on: QGY-7703; test: Induction of apoptosis in human QGY7703 cells assessed as early apoptotic cells at 15 uM after 24 hrs by Annexin-V FITC/propidium iodide staining based flow cytometric analysis (reference value: 0.8 to 1%); type: functional; procedure, shortened: as §2
[14] = tested on: QGY-7703; test: Induction of apoptosis in human QGY7703 cells assessed as late apoptotic cells at 5 uM after 24 hrs by Annexin-V FITC/propidium iodide staining based flow cytometric analysis (reference value: 4.1 to 4.3%); type: functional; procedure, shortened: as §2
[15] = tested on: QGY-7703; test: Induction of apoptosis in human QGY7703 cells assessed as early apoptotic cells at 5 uM after 24 hrs by Annexin-V FITC/propidium iodide staining based flow cytometric analysis (reference value: 0.8 to 1%); type: functional; procedure, shortened: as §2
[16] = tested on: QGY-7703; test: Induction of apoptosis in human QGY7703 cells assessed as viable cells at 15 uM after 24 hrs by Annexin-V FITC/propidium iodide staining based flow cytometric analysis (reference value: 94.2 to 94.3%); type: functional; details: QGY-7703, 24 h, read-out: Activity; procedure, shortened: as §2
[17] = tested on: QGY-7703; test: Induction of apoptosis in human QGY7703 cells assessed as necrotic cells at 10 uM after 24 hrs by Annexin-V FITC/propidium iodide staining based flow cytometric analysis (reference value: 0.6 to 0.7%); type: functional; procedure, shortened: as §2

| Structure (SMILES) | Activity [1] [%] | IC50 [2] [µM] | IC50 [3] [µM] | IC50 [4] [µM] | IC50 [5] [µM] | also measured |
| --- | --- | --- | --- | --- | --- | --- |
| C=C1C(=O)O[C@@H]2C3=C(C)[C@@H](OC(=O)/C=C/c4ccc([N+](=O)[O-])cc4)CC3[C@](C)(OC(C)=O)CC[C@@H]12 (stereo partly specified) | 42.67 | – | – | – | – | – |
| C=C1C(=O)O[C@@H]2C3=C(C)[C@@H](OC(=O)/C=C/c4ccccc4)CC3[C@](C)(OC(C)=O)CC[C@@H]12 (stereo partly specified) | 56.11 | > 100 | 16.2 | 18.8 | 6.43 | – |
| C=C1C(=O)O[C@@H]2C3=C(C)[C@@H](OC(=O)c4ccc(C(C)C)cc4)CC3[C@](C)(OC(C)=O)CC[C@@H]12 (stereo partly specified) | 37.86 | – | – | – | – | – |
| C=C1C(=O)O[C@@H]2C3=C(C)[C@@H](OC(=O)c4ccc(OC)cc4)CC3[C@](C)(OC(C)=O)CC[C@@H]12 (stereo partly specified) | 53.03 | > 100 | 12.2 | 22.3 | 8.93 | – |
| C=C1C(=O)O[C@@H]2C3=C(C)[C@@H](OC(=O)c4ccc(F)cc4)CC3[C@](C)(OC(C)=O)CC[C@@H]12 (stereo partly specified) | 78.61 | 39 | 6.2 | 6.78 | 4.97 | – |
| C=C1C(=O)O[C@@H]2C3=C(C)[C@@H](OC(=O)c4ccc(I)cc4)CC3[C@](C)(OC(C)=O)CC[C@@H]12 (stereo partly specified) | 63.11 | 36.5 | 7.57 | 9 | 4.18 | – |
| O=c1[nH]cc(F)c(=O)[nH]1 [FLUOROURACIL] | 50.58 | 6.92 | – | 14.2 | 12.5 | Activity [6]: 11.1%; viability at 5 µM [7]: 88.4%; viability at 10 µM [8]: 76.3%; Activity [9]: 35.5%; Activity [10]: 12.6%; Activity [11]: 0%; Activity [12]: 0.4%; Activity [13]: 23%; Activity [14]: 0.9%; Activity [15]: 10.7%; viability at 15 µM [16]: 41.1%; Activity [17]: 0.1% |
| C=C1C(=O)O[C@@H]2C3=C(C)[C@@H](O)CC3[C@](C)(OC(C)=O)CC[C@@H]12 (stereo partly specified) | 32.02 | – | – | – | – | – |
| C=C1C(=O)O[C@@H]2C3=C(C)[C@@H](OC(=O)c4ccc(Br)cc4)CC3[C@](C)(OC(C)=O)CC[C@@H]12 (stereo partly specified) | 71.06 | 51.9 | 7.41 | 13.7 | 6.54 | – |
| C=C1C(=O)O[C@@H]2C3=C(C)[C@@H](OC(=O)c4ccc(C(C)(C)C)cc4)CC3[C@](C)(OC(C)=O)CC[C@@H]12 (stereo partly specified) | 64.41 | 48.5 | 11.1 | 5.13 | 9.37 | – |
| C=C1C(=O)O[C@@H]2C3=C(C)[C@@H](OC(=O)/C=C/c4ccc(C(F)(F)F)cc4)CC3[C@](C)(OC(C)=O)CC[C@@H]12 (stereo partly specified) | 71.14 | 43.3 | 6.79 | 12.7 | 6.12 | – |
| C=C1C(=O)O[C@@H]2C3=C(C)[C@@H](OC(=O)/C=C/c4ccc(OCCC)cc4)CC3[C@](C)(OC(C)=O)CC[C@@H]12 (stereo partly specified) | 47.78 | – | – | – | – | – |
| C=C1C(=O)O[C@@H]2C3=C(C)[C@@H](OC(=O)c4ccc(CC)cc4)CC3[C@](C)(OC(C)=O)CC[C@@H]12 (stereo partly specified) | 42.33 | – | – | – | – | – |
| C=C1C(=O)O[C@@H]2C3=C(C)[C@@H](OC(=O)c4ccccc4)CC3[C@](C)(OC(C)=O)CC[C@@H]12 (stereo partly specified) | 68.47 | > 100 | 7.99 | 13 | 5.99 | – |
